# Results gathered from unrelated publications.
# Lines come from different studies, so protocols differ.
# Target: Serine/threonine-protein kinase Nek1 (NEK1, Homo sapiens, UniProt Q96PY6)
# Sequence (Q96PY6 1-1258, as in one of the studies): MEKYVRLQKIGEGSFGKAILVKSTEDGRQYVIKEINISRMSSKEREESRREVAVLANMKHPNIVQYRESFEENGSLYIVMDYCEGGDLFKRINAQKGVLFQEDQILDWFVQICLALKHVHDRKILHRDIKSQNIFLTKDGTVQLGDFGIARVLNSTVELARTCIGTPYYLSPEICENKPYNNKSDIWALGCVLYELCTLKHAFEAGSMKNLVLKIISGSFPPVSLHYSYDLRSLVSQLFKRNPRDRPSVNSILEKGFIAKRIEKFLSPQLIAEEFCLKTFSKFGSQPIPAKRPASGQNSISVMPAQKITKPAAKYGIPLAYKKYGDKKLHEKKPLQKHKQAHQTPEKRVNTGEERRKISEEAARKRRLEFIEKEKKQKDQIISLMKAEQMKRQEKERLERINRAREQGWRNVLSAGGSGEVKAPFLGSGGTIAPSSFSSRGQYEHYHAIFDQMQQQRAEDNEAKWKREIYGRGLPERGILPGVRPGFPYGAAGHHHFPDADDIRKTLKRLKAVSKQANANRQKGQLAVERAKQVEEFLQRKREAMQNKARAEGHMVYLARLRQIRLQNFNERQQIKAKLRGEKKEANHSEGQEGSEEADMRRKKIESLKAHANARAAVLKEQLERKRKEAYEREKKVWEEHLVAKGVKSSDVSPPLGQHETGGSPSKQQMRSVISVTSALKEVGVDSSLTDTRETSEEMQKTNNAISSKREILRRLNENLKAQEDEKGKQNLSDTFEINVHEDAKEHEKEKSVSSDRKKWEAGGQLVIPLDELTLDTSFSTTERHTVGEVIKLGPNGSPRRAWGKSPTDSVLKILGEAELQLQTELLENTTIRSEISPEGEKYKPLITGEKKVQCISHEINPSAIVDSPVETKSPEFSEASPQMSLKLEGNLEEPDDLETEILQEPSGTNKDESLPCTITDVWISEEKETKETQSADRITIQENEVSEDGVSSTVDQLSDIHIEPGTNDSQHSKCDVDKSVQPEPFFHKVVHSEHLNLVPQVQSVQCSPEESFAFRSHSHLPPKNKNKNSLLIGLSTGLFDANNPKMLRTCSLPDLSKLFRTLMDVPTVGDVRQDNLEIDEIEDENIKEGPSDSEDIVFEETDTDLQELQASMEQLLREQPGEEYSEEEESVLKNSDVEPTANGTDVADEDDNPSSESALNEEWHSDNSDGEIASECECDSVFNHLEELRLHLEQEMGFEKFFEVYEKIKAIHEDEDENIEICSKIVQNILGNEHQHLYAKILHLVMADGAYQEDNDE
Compound,read-out,mode,method,cell line,tested at,quantity,value
CC(=O)N1CCC(c2ccc(C(=O)NC3=NCCN3)cc2C(F)(F)F)CC1,cell-free assay,,competition with immobilised ligand,,1 µM,remaining binding,100%
CNc1cc(Oc2cc(C(=O)Nc3cc(N4CCN(C)CC4)cc(C(F)(F)F)c3)ccc2C)ncn1,target engagement in cells,inhibitor,chemoproteomics,Huh-7,1 µM,inhibition,-12.5%
COc1ccc(COc2ccc(Cc3cnc(N)nc3N)cc2OC)cc1,cell-free assay,,,,0.5 µM,remaining signal,95.6%
COc1cccc2c(NCc3ccccc3)nc(-n3c(N)nc4ccccc43)nc12,target engagement in cells,inhibitor,chemoproteomics,,20 mM,inhibition,-13%
Cn1cnc(Br)c1C1=CN(c2ncnc3[nH]cnc23)CCS1,enzyme activity,inhibitor,radiometric,,50 nM,inhibition,33.1%
C[C@@H]1CN(c2cc(-c3n[nH]c4ccc(OC5(C)CC5)cc34)ncn2)C[C@H](C)O1,cell-free assay,,competition with immobilised ligand,,0.1 µM,remaining binding,100%
COc1cc2ncnc(Nc3ccc(Oc4ccccc4)c(C)c3C)c2cc1OC,enzyme activity,inhibitor,,,1 µM,inhibition,-2%
N#CCCc1ccc2c(c1)-c1[nH]c3ccc([N+](=O)[O-])cc3c1CC(=O)N2,cell-free assay,,,,0.5 µM,remaining signal,132%
Cc1sc(C(=O)NC2COC2)cc1-n1cc(NC(=O)Nc2c(F)cccc2Cl)cn1,enzyme activity,inhibitor,,,10 µM,remaining activity,90.4%
Cc1ccc(Nc2nccc(N(C)c3ccc4c(C)n(C)nc4c3)n2)cc1S(N)(=O)=O,enzyme activity,inhibitor,,,0.5 µM,remaining activity,105%
CC(C)(C)c1nc2c(s1)c1nc(N)ncc1c1ccc(NS(=O)(=O)c3c(F)cccc3F)c(F)c12,enzyme activity,inhibitor,radiometric,,1 µM,remaining activity,92%
Nc1ncnc2occ(-c3ccc(NC(=O)Nc4cc(C(F)(F)F)ccc4F)cc3)c12,cell-free assay,inhibitor,,,20 µM,remaining signal,22%
C[C@@H]1CN(c2cc(-c3nn(C)c4ccc(OC5(C)CC5)cc34)ncn2)C[C@H](C)O1,cell-free assay,,competition with immobilised ligand,,1 µM,remaining binding,83%
CCN1CCN(Cc2ccc(NC(=O)c3ccc(C)c(/C=C/c4cnc5[nH]ccc5c4OC)c3)cc2C(F)(F)F)CC1,target engagement in cells,inhibitor,chemoproteomics,A-375,0.5 µM,inhibition,-15.8%
CCOCCn1cc(C(=O)Nc2ccc(-n3nc(-c4cccnc4)cc3C(F)(F)F)cn2)ccc1=O,cell-free assay,,competition with immobilised ligand,,1 µM,remaining binding,100%
CN1CC(Oc2cnc(C#N)cc2-c2ccn3nc(NC(=O)C4CC4)cc3c2)C1,enzyme activity,inhibitor,,,1 µM,inhibition,8%
C[C@H](c1ccc(F)cc1)N(Cc1cccc(C(=O)O)c1)C(=O)c1cnc2ccccc2c1,cell-free assay,,competition with immobilised ligand,,1 µM,remaining binding,100%
CCCS(=O)(=O)Nc1ccc(F)c(C(=O)c2c[nH]c3ncc(-c4ccc(Cl)cc4)cc23)c1F,enzyme activity,inhibitor,,,1 µM,inhibition,< 20%
CNC(=O)c1ccc(Nc2ncc(C(F)(F)F)c(NCc3nccnc3N(C)S(C)(=O)=O)n2)cc1,cell-free assay,,competition with immobilised ligand,,0.1 µM,remaining binding,75%
CC/C(=N\NC(=O)NCc1cccc(O)c1)c1ccc(O)c(C)c1O,enzyme activity,inhibitor,,,0.1 µM,inhibition,-6%
CS(=O)(=O)c1cc(C2(NC(=O)c3cncc4c3cnn4-c3ccc(F)cc3)CC2)ccn1,cell-free assay,,competition with immobilised ligand,,1 µM,remaining binding,45%
c1cnn2ncc(-c3ccnc(N4CCC45COC5)n3)c2c1,binding,,,,1 µM,remaining binding,100%
